Converted amounts (≈) assume the structure as drawn.
Tests used:
Pseudomonas aeruginosa [1] = assay: Antibacterial activity against Pseudomonas aeruginosa ARC3916 after 24 hrs by broth microdilution method; assay type: functional; conditions: ARC3916, 24 h
Method in brief: (§1)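 Broth microdilution per CLSI. Bacterial suspension adjusted to 1×10^6 CFU/mL in cation-adjusted Mueller–Hinton broth and mixed 1:1 with 2-fold serial compound dilutions. Final DMSO 2.5% v/v. Plates incubated at 35 °C with shaking at 140 rpm for 24 h.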

Pseudomonas aeruginosa [2] = assay: Antibacterial activity against Pseudomonas aeruginosa ARC3504 after 24 hrs by broth microdilution method; assay type: functional; conditions: ARC3504, 24 h; method in brief: as §1
Pseudomonas aeruginosa [3] = assay: Antibacterial activity against Pseudomonas aeruginosa ARC4060 after 24 hrs by broth microdilution method; assay type: functional; conditions: ARC4060, 24 h; method in brief: as §1
Staphylococcus aureus [4] = assay: Antibacterial activity against methicillin-resistant Staphylococcus aureus USA100 after 24 hrs by broth microdilution method; assay type: functional; conditions: USA100, 24 h
Method in brief: (§2)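 Broth microdilution per CLSI. Bacterial suspensions adjusted to 1×10^6 CFU/mL in cation-adjusted Mueller–Hinton broth, mixed 1:1 with 2-fold serial compound dilutions (final DMSO 2.5% v/v). Incubation 35 °C, 140 rpm, 24 h.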

Staphylococcus aureus [5] = assay: Antibacterial activity against Staphylococcus aureus ATCC 29213 after 24 hrs in presence of 2% human albumin by broth microdilution method; assay type: functional; conditions: ATCC 29213, 24 h
Acinetobacter baumannii [6] = assay: Antibacterial activity against Acinetobacter baumannii ARC2728 after 24 hrs by broth microdilution method; assay type: functional; conditions: ARC2728, 24 h; method in brief: as §1
Pseudomonas aeruginosa [7] = assay: Antibacterial activity against Pseudomonas aeruginosa ARC3502 after 24 hrs by broth microdilution method; assay type: functional; conditions: ARC3502, 24 h
Method in brief: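 Broth microdilution per CLSI. Bacterial suspension adjusted to 1×10^6 CFU/mL in cation-adjusted Mueller–Hinton broth and mixed 1:1 with 2-fold serial compound dilutions. Plates incubated at 35 °C with shaking at 140 rpm for 24 h.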

Acinetobacter baumannii [8] = assay: Antibacterial activity against Acinetobacter baumannii ARC3495 after 24 hrs by broth microdilution method; assay type: functional; conditions: ARC3495, 24 h; method in brief: as §1
Pseudomonas aeruginosa [9] = assay: Antibacterial activity against Pseudomonas aeruginosa ARC003 after 24 hrs by broth microdilution method; assay type: functional; conditions: ARC003, 24 h; method in brief: as §1
Acinetobacter baumannii [10] = assay: Antibacterial activity against Acinetobacter baumannii ARC2779 after 24 hrs by broth microdilution method; assay type: functional; conditions: ARC2779, 24 h; method in brief: as §1
[11] = Dissociation constant, basic pKa of compound by pH metric method; assay type: physicochemical
Method in brief: (§3)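 Potentiometric (pH-metric) titration on an automated titrator, Gold Standard pH metric assay, run in triplicate.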

Pseudomonas aeruginosa [12] = assay: Antibacterial activity against Pseudomonas aeruginosa ARC3606 after 24 hrs by broth microdilution method; assay type: functional; conditions: ARC3606, 24 h; method in brief: as §1
Escherichia coli = assay: Antibacterial activity against tolC deficient Escherichia coli after 24 hrs by broth microdilution method; assay type: functional
Method in brief: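 Broth microdilution per CLSI guidelines. Inoculum adjusted to 1×10^6 CFU/mL in cation-adjusted Mueller–Hinton broth, added 1:1 to 2-fold serial compound dilutions; final DMSO 2.5% v/v. Plates incubated 35 °C, 140 rpm, 24 h.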

Pseudomonas aeruginosa [13] = assay: Antibacterial activity against Pseudomonas aeruginosa ARC3612 after 24 hrs by broth microdilution method; assay type: functional; conditions: ARC3612, 24 h; method in brief: as §1
Pseudomonas aeruginosa [14] = assay: Antibacterial activity against Pseudomonas aeruginosa ARC3509 after 24 hrs by broth microdilution method; assay type: functional; conditions: ARC3509, 24 h; method in brief: as §1
Pseudomonas aeruginosa [15] = assay: Antibacterial activity against Pseudomonas aeruginosa ARC3607 after 24 hrs by broth microdilution method; assay type: functional; conditions: ARC3607, 24 h; method in brief: as §1
[16] = Dissociation constant, acidic pKa of compound by pH metric method; assay type: physicochemical; method in brief: as §3
Pseudomonas aeruginosa [17] = assay: Antibacterial activity against Pseudomonas aeruginosa harboring MexABCDXY deletion mutant after 24 hrs by broth microdilution method; assay type: functional; method in brief: as §2
[18] = Dissociation constant, pKa of compound by pH metric method; assay type: physicochemical; method in brief: as §3

CCNC(=O)Nc1cc(-c2nc(C3CC3)cs2)c(-c2cc(-c3n[nH]c(=O)o3)cnc2N2C3CCC2CN(C)C3)cn1
MIC (Pseudomonas aeruginosa [1]): 2 mg/L (≈ 3.49 µM)
MIC (Pseudomonas aeruginosa [2]): 4 mg/L (≈ 6.97 µM)
MIC (Pseudomonas aeruginosa [3]): 4 mg/L (≈ 6.97 µM)
MIC (Staphylococcus aureus [4]): < 0.06 mg/L
MIC (Staphylococcus aureus [5]): < 0.06 mg/L
MIC (Acinetobacter baumannii [6]): 1 mg/L (≈ 1.74 µM)
MIC (Pseudomonas aeruginosa [7]): 4 mg/L (≈ 6.97 µM)
MIC (Acinetobacter baumannii [8]): 0.5 mg/L (≈ 0.872 µM)
MIC (Pseudomonas aeruginosa [9]): 1 mg/L (≈ 1.74 µM)
MIC (Acinetobacter baumannii [10]): 1 mg/L (≈ 1.74 µM)
pKa [11]: 7.9
MIC (Pseudomonas aeruginosa [12]): 4 mg/L (≈ 6.97 µM)
MIC (Escherichia coli): 0.11 mg/L (≈ 0.192 µM)
MIC (Pseudomonas aeruginosa [13]): 4 mg/L (≈ 6.97 µM)
MIC (Pseudomonas aeruginosa [14]): 4 mg/L (≈ 6.97 µM)
MIC (Pseudomonas aeruginosa [15]): 4 mg/L (≈ 6.97 µM)
pKa [16]: 6.7
MIC (Pseudomonas aeruginosa [17]): 0.23 mg/L (≈ 0.401 µM)

CCNC(=O)Nc1cc(-c2nc(C(F)(F)F)cs2)c(-c2cc(-c3n[nH]c(=O)o3)cnc2N2C3CCC2CN(C)C3)cn1
MIC (Pseudomonas aeruginosa [1]): 4 mg/L (≈ 6.65 µM)
MIC (Pseudomonas aeruginosa [2]): 8 mg/L (≈ 13.3 µM)
MIC (Pseudomonas aeruginosa [3]): 8 mg/L (≈ 13.3 µM)
MIC (Staphylococcus aureus [4]): < 0.06 mg/L
MIC (Staphylococcus aureus [5]): < 0.06 mg/L
MIC (Acinetobacter baumannii [6]): 1 mg/L (≈ 1.66 µM)
MIC (Pseudomonas aeruginosa [7]): 8 mg/L (≈ 13.3 µM)
MIC (Acinetobacter baumannii [8]): 0.5 mg/L (≈ 0.831 µM)
MIC (Pseudomonas aeruginosa [9]): 2 mg/L (≈ 3.32 µM)
MIC (Acinetobacter baumannii [10]): 1 mg/L (≈ 1.66 µM)
pKa [11]: 7.8
MIC (Pseudomonas aeruginosa [12]): 8 mg/L (≈ 13.3 µM)
MIC (Escherichia coli): 0.12 mg/L (≈ 0.199 µM)
MIC (Pseudomonas aeruginosa [13]): 8 mg/L (≈ 13.3 µM)
MIC (Pseudomonas aeruginosa [14]): 8 mg/L (≈ 13.3 µM)
MIC (Pseudomonas aeruginosa [15]): 16 mg/L (≈ 26.6 µM)
pKa [16]: 6.7
MIC (Pseudomonas aeruginosa [17]): 0.3 mg/L (≈ 0.499 µM)

CCNC(=O)Nc1cc(-c2nc(C(F)(F)F)cs2)c(-c2cc3ncccc3nc2N2C3CCC2CN(C)C3)cn1
MIC (Pseudomonas aeruginosa [1]): 16 mg/L (≈ 28.1 µM)
MIC (Pseudomonas aeruginosa [2]): 32 mg/L (≈ 56.3 µM)
MIC (Pseudomonas aeruginosa [3]): 16 mg/L (≈ 28.1 µM)
MIC (Staphylococcus aureus [4]): < 0.06 mg/L
MIC (Staphylococcus aureus [5]): < 0.06 mg/L
MIC (Acinetobacter baumannii [6]): 1 mg/L (≈ 1.76 µM)
MIC (Pseudomonas aeruginosa [7]): 16 mg/L (≈ 28.1 µM)
MIC (Acinetobacter baumannii [8]): 2 mg/L (≈ 3.52 µM)
MIC (Pseudomonas aeruginosa [9]): 4 mg/L (≈ 7.03 µM)
MIC (Acinetobacter baumannii [10]): 2 mg/L (≈ 3.52 µM)
MIC (Pseudomonas aeruginosa [12]): 32 mg/L (≈ 56.3 µM)
MIC (Escherichia coli): 0.14 mg/L (≈ 0.246 µM)
pKa [18]: 7.8
MIC (Pseudomonas aeruginosa [13]): 32 mg/L (≈ 56.3 µM)
MIC (Pseudomonas aeruginosa [14]): 16 mg/L (≈ 28.1 µM)
MIC (Pseudomonas aeruginosa [15]): 64 mg/L (≈ 113 µM)
MIC (Pseudomonas aeruginosa [17]): 0.56 mg/L (≈ 0.985 µM)

Reference: ChEMBL document CHEMBL4270612, “Discovery of dual GyrB/ParE inhibitors active against Gram-negative bacteria” (Eur J Med Chem, 2018)
